Measurements as given in ChEMBL document CHEMBL4732170, “Discovery of Small-Molecule Antagonists of the PWWP Domain of NSD2” (J Med Chem, 2021).
Active and inactive are the calls of the source. The rule behind the calls is not given here.

How the values were obtained:
[1] = target: T1, Histone-lysine N-methyltransferase NSD2 (Homo sapiens, UniProt O96028); assay: (§1) Binding affinity to NSD2 PWWP1 domain (unknown origin) assessed as dissociation constant by surface plasmon resonance analysis
T1 sequence (O96028 whole entry): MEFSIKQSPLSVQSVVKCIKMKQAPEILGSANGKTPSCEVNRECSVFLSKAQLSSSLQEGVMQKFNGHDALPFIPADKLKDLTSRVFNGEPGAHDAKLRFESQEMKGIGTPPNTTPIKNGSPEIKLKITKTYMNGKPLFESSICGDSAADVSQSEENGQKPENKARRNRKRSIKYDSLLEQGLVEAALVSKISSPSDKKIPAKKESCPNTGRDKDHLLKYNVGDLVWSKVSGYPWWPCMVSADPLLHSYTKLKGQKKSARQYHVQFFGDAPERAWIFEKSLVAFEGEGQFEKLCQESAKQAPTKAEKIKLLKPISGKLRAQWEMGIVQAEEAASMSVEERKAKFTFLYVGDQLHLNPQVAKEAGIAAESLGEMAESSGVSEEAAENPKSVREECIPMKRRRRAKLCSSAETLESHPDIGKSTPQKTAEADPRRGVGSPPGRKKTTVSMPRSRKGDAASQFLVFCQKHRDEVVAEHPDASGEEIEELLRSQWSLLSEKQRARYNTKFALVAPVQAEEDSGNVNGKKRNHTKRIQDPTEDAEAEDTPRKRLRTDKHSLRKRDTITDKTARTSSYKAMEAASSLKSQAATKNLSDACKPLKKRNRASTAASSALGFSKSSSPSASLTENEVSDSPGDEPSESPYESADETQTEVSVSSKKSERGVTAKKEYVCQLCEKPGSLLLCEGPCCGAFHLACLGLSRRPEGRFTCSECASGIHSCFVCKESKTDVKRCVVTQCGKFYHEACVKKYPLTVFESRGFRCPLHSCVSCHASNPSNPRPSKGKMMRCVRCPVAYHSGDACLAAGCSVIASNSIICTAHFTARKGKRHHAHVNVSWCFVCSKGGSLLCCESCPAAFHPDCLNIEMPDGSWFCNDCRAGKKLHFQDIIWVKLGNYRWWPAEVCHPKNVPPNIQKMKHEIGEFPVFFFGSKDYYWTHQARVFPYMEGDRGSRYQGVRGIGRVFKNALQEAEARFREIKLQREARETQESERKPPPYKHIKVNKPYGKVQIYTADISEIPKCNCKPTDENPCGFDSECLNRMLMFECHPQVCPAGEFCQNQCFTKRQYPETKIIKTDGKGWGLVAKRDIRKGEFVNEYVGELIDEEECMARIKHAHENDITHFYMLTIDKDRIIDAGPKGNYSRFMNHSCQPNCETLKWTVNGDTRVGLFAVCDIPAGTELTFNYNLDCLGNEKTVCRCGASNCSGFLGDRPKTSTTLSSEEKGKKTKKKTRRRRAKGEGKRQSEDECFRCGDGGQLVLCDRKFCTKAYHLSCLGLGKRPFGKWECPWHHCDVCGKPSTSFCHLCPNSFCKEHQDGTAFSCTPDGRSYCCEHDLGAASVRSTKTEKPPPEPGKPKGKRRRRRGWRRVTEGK
In short: (§2)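 SPR in single-cycle kinetics, HBS-EP buffer (20 mM HEPES pH 7.4, 150 mM NaCl, 3 mM EDTA, 0.05% Tween-20) with 5% DMSO. Ten concentrations from 200 μM top, twofold dilutions. Contact time 60 s, dissociation 120 s, flow 75 μL/min; Kd derived.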

[2] = target: T2, Histone-lysine N-methyltransferase NSD2 (Homo sapiens) (UniProt O96028); assay: Binding affinity to NSD2 PWWP1 domain (unknown origin) assessed as change in aggregation temperature at 500 uM by heating at 25 to 85 degC by differential static light scattering method; conditions: for deltaT: filed as antagonist
T2 sequence (whole entry): T1 sequence (O96028 whole entry)

[3] = target: T2, Histone-lysine N-methyltransferase NSD2 (Homo sapiens); assay: as §1; in short: as §2

Kd [1] | deltaT [2] | Activity [3] | Activity [2] | Structure (SMILES)
114 µM | 1.1 °C | – | – | N#Cc1ccc(C(=O)N(Cc2ccc(F)cc2)C2CCC2)cc1
– | – | inactive | inactive | CC(C)N(Cc1ccc(F)cc1)C(=O)c1ccc(C#N)cc1
160 µM | 2.8 °C | – | – | N#Cc1ccc(C(=O)N2CCCC2c2ccncc2)cc1 (configuration not stated)
– | – | inactive | inactive | N#Cc1ccc(C(=O)N(Cc2ccc(F)cc2)C2CCCCC2)cc1
5.7 µM | 5.4 °C | – | – | N#Cc1ccc(C(=O)N(CC2CCOC2)C2CC2)cc1 (configuration not stated)
– | – | inactive | inactive | N#Cc1ccc(C(=O)NCc2ccc(F)cc2)cc1
74 µM | 2 °C | – | – | CN(Cc1ccc(F)cc1)C(=O)c1ccc(C#N)cc1
208 µM | 2.4 °C | – | – | COc1ccc(C2CCCN2C(=O)c2ccc(C#N)cc2)cc1 (configuration not stated)
138 µM | 2.7 °C | – | – | N#Cc1ccc(C(=O)N2CCCC2c2ccc3c(c2)OCCO3)cc1 (configuration not stated)
110 µM | 2.4 °C | – | – | N#Cc1ccc(C(=O)N2CCCC2c2ccccc2)cc1 (configuration not stated)

The remaining lines, values behind:

Structure (SMILES) | Kd [1] | deltaT [2] | Activity [3] | Activity [2]
O=C(c1ccc(N2CNC=N2)cc1)N1CCCC1c1ccc(F)cc1 (configuration not stated) | 297 µM | 1.2 °C | – | –
O=C(c1ccccc1)N1CCCC1c1ccccc1 (configuration not stated) | – | – | inactive | inactive
N#Cc1ccc(C(=O)N(Cc2ccc(F)cc2)C2CC2)cc1 | 7 µM | – | – | –
COC(=O)c1ccc(C(=O)N2CCCC2c2ccc(F)cc2)cc1 (configuration not stated) | 173 µM | 1.4 °C | – | –
N#Cc1ccc(C(=O)N2CCCC2c2ccsc2)cc1 (configuration not stated) | 178 µM | 2.2 °C | – | –
N#Cc1ccc(C(=O)N2CCCC2c2ccc(Cl)cc2)cc1 (configuration not stated) | 175 µM | – | – | –
Cc1ccc(C(=O)N2CCCC2c2ccc(Cl)cc2)cc1 (configuration not stated) | – | – | inactive | inactive
